Screening data deposited in PubChem BioAssay by The Scripps Research Institute Molecular Screening Center.
This is a sample that favours compounds with a hit; in the whole collection about 1.9% have one here.
LEDGF integ inh = blocks HIV-1 LEDGF/p75-dependent DNA integration. TR-FRET IN-LEDGF/p75 DNA integration, Eu/Cy5. inhibition, % at 3.7 µM. hit rate 0.64% among 370,000;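 active = inhibition above the screen-wide mean plus 3 SD, cut at about 13% in these data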;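 also: signal is the Cy5 over europium emission ratio at 671 and 618 nm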
Tn7 DDE FP = disrupts Tn7 cyclic peptide binding to fibrin D-Dimer-E complex. inhibition, % at 8.3 µM. AID 720508. P02675. hit rate 0.13% among 370,000. FP displacement of FITC-Tn7 peptide from fibrin DD(E); 0% = median of compound wells per plate;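 active = inhibition above the mean of compounds falling within the control limits plus 3 SD of them, cut at about 14% in these data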
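Measure: % inhibition scaled between sample-field median and high-control FP; Test system: human fibrin DD(E); Quantity: 2 µM final DD(E) protein; Doses: one dose, 8.3 µM nominal; Schedule: compound with protein 10 min, then 3 h after probe, room temperature; Detection: fluorescence polarization; Medium: Tris buffer with calcium and detergent, pH 7.8.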
UHRF1 binding = human UHRF1 methylated DNA binding inhibitors | UHRF1 binding to methylated oligo, TR-FRET | inhibition, % at 4.4 µM | Q96T88 | AID 687016 | hit rate 0.75% among 370,000;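 also: UHRF1 SRA domain binding a hemimethylated CpG hairpin DNA probe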
Tn6 DDE FP = inhibitors of Tn6 peptide binding to human fibrin DD(E); Fibrin DD(E) TRITC-Tn6 fluorescence polarization displacement; inhibition, % at 8.3 µM; AID 720509; hit rate 0.21% among 370,000;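 active = inhibition above a per-campaign cutoff: mean of compounds within control limits plus 3 SD, cut at about 15% in these data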
TDP2 absorb = blocks human TDP2 phosphodiesterase activity | O95551 | recombinant TDP2, T5PNP hydrolysis, p-nitrophenol absorbance 415 nm | inhibition, % at 12.8 µM | hit rate 0.34% among 370,000 | AID 720702;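 active = inhibition above the mean of all tested compounds plus 3 SD, set per campaign, cut at about 25% in these data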
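Incubation: 2 h at 37 °C; Test system: recombinant human TDP2; Quantity: enzyme 120 nM; Read-out basis: percent inhibition; Medium: 50 mM Tris-HCl pH 7.5 with Mg2+, KCl, DTT, BSA; Repeats: single replicate; Compound: 12.8 µM single point, 1% DMSO; Signal: epi absorbance; Reagent: 5 mM T5PNP chromogenic substrate; Benchmarks: no-enzyme high, DMSO-plus-enzyme low.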
MBD2 inh = blocks human MBD2 binding to methylated DNA. Q9UBB5. TR-FRET, MBD2 binding to methylated oligonucleotide. inhibition, % at 4.4 µM. hit rate 0.31% among 370,000. AID 686964; in the data active = inhibition above about 13%
Target sequence (Q9UBB5 whole entry, looked up): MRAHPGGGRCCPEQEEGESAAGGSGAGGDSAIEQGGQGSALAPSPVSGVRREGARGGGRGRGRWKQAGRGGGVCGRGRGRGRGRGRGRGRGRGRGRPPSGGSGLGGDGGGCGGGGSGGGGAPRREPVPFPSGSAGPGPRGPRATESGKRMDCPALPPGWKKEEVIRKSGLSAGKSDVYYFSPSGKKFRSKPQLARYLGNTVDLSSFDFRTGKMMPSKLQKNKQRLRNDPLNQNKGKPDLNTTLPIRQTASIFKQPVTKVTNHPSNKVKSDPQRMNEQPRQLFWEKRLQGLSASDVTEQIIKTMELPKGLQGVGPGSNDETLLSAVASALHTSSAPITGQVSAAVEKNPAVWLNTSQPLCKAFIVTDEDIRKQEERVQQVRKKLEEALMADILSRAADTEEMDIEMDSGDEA
UHRF1 DNA bind = UHRF1 methyl-oligo binding inhibition as MBD2 counter-screen. AID 720530. inhibition, % at 4.4 µM. shares compounds with MBD2 inh. UHRF1 binding to methylated oligonucleotide, TR-FRET. hit rate 25% among 1,000;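 also: UHRF1 SRA domain binding a labeled hemimethylated CpG hairpin DNA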
MBD2 confirm = MBD2-DBD methyl-DNA binding inhibition, TR-FRET confirmation; shares compounds with MBD2 inh; TR-FRET MBD2-DBD binding to methylated oligonucleotide; inhibition, % at 4.4 µM; hit rate 26% among 1,000; AID 720531; in the data active = inhibition above about 14%
Tn6 DDE ctr = DD(E)-Tn6 binding inhibition, counter-screen | shares compounds with Tn6 DDE FP | Fibrin DD(E), TRITC-Tn6 fluorescence polarization displacement; 0% = median of compound wells, not DMSO | inhibition, % at 8.3 µM | hit rate 2% among 680;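 active = inhibition above the mean of test compounds lying between the control limits plus 3 SD of those, cut at about 14% in these data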
DDE Tn6 confirm = DD(E)-Tn6 binding inhibition, FP confirmation; shares compounds with Tn6 DDE FP; FP displacement of TRITC-Tn6 peptide from DD(E); 0% = per-plate median of test wells; inhibition, % at 8.3 µM; hit rate 10% among 680;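 active = inhibition above the mean of compounds lying within the control limits plus 3 SD, cut at about 16% in these data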
TDP2 confirm = confirmation of human TDP2 inhibitors | inhibition, % at 12.8 µM | shares compounds with TDP2 absorb | hit rate 22% among 1,100 | recombinant human TDP2, absorbance read-out; in the data active = inhibition above about 25%
Large screens that a line does not name were inactive (follow-up assays come after a bar, where shown). Rule as the data show it, unless noted: active = inhibition above about 21%; inactive = the rest.

O=C(Nc1ccc(Nc2ccncc2)cc1)c1ccc(Nc2ccnc3ccc([N+](=O)[O-])cc23)cc1	UHRF1 binding 32, MBD2 inh 16 | UHRF1 DNA bind 38 | MBD2 confirm 34
N=C1C(c2nc3ccccc3s2)=C(O)CN1NC(=O)c1c[nH]c2ccccc12	MBD2 inh 15 | UHRF1 DNA bind inactive | MBD2 confirm 22
CCCn1nnc(NC(=O)COc2ccc(Cl)cc2)n1	UHRF1 binding 23, MBD2 inh 14 | UHRF1 DNA bind inactive | MBD2 confirm inactive
COC(=O)C1=C(C)N(Cc2ccccc2C(F)(F)F)C(=NCc2ccccc2C(F)(F)F)NC1c1cccc(F)c1 (centres undefined)	none
Cn1c(SCC(=O)c2c(N)n(C)c(=O)n(C)c2=O)nnc1-c1ccccc1F	MBD2 inh 32 | UHRF1 DNA bind inactive | MBD2 confirm inactive
Cc1ccc(NC(=O)CN(C)C(=O)CNC(=O)c2sc3ccccc3c2Cl)cc1	MBD2 inh 50 | UHRF1 DNA bind inactive | MBD2 confirm inactive
O=C(Nc1nnc(SCC(=O)N2CCCCC2)s1)c1c(F)cccc1F	MBD2 inh 33 | UHRF1 DNA bind inactive | MBD2 confirm inactive
CN(C)c1ccc(C=c2c3ccccc3n3c2cc(-c2ccccc2)[n+]3C)cc1	UHRF1 binding 41, TDP2 absorb 30, MBD2 inh 22 | UHRF1 DNA bind 64 | MBD2 confirm 56 | TDP2 confirm inactive
Cc1c(C)n(CCN(C)C)c2ccc(C(=O)OCCN(C)C)cc12	MBD2 inh 13 | UHRF1 DNA bind 24 | MBD2 confirm inactive
CCCCCC(=O)NC1CCCCN(Cc2ccccc2C)C1=O (centres undefined)	none
O=c1ccc2[n+]([O-])c3ccc(O)cc3oc-2c1	LEDGF integ inh 61, UHRF1 binding 78, Tn6 DDE FP active, MBD2 inh 28 | UHRF1 DNA bind 73 | MBD2 confirm 31 | Tn6 DDE ctr inactive | DDE Tn6 confirm 93
Cn1nc(-c2ccccn2)nc2c(=O)n(C)c(=O)nc1-2	TDP2 absorb 91, MBD2 inh 14 | UHRF1 DNA bind inactive | MBD2 confirm inactive | TDP2 confirm 85
COc1ccc(Cl)cc1-c1cc(C(=O)NC2CCCCC2)[nH]n1	none
COc1cc(NC(=S)NN2CCN(C)CC2)cc(OC)c1OC	none
Nc1ncnc2oc(-c3ccco3)c(-c3ccco3)c12	LEDGF integ inh 86, UHRF1 binding 92, TDP2 absorb 27, MBD2 inh 81 | UHRF1 DNA bind 53 | MBD2 confirm 39 | TDP2 confirm inactive
CC1=NN(c2ccc(F)cc2)C(=O)C1C(c1cccc(O)c1)c1c(C)[nH]n(-c2ccc(F)cc2)c1=O (centres undefined)	LEDGF integ inh 39, TDP2 absorb 89, MBD2 inh 19 | UHRF1 DNA bind inactive | MBD2 confirm inactive | TDP2 confirm 48
COc1ccc(CC(=O)N2CCN(c3cccc(C)c3C)CC2)cc1	MBD2 inh 16 | UHRF1 DNA bind inactive | MBD2 confirm inactive
C[C@H](O)[C@@H]1CN2CCc3ccc(-c4ccc5c(c4)OCO5)cc3[C@@H]2C[C@@H]1N(C)C(=O)NC1CCCCC1	none
S=C(NCc1ccco1)Nc1ccc(Br)cn1	none
Nc1nc(C(F)(F)F)cc(=O)[nH]1	none
CCN1C=C(Cc2ccccc2C)C2=C(C1)C(c1ccccc1C)C(C#N)=C(N)O2 (centres undefined)	none
CN(C)C(=O)c1cccc(-c2cnc3c(NC=O)cc(-c4ccccc4N(C)C)cn23)c1	Tn6 DDE FP 31, TDP2 absorb 29, MBD2 inh 36 | UHRF1 DNA bind inactive | MBD2 confirm 30 | Tn6 DDE ctr inactive | DDE Tn6 confirm inactive | TDP2 confirm inactive
COc1ccc(NC(=O)c2noc3c2CCC3)cc1	UHRF1 binding 31, MBD2 inh 13 | UHRF1 DNA bind inactive | MBD2 confirm inactive
CCCCCCn1c(=O)n2n(c1=O)[C@@H]1CN(S(=O)(=O)c3ccc(C)cc3)C[C@]1(O)[C@@H](OC(=O)NC1CCCC1)C2	none
CCC(O)(c1ccc(NC(=O)OC(C)(C)C)cc1)c1cc(OC)cc(OC)c1 (centres undefined)	none
O=C(N[C@H](C(=O)N1CCC[C@H]1C(=O)NC1CCCC1)C1CCCCC1)c1ccc(Cl)cc1Cl	none
COc1ccc(S(=O)(=O)N2CCN(C(=O)CCc3c[nH]c4ccccc34)CC2)cc1	MBD2 inh 48 | UHRF1 DNA bind inactive | MBD2 confirm inactive
COC(=O)c1c(C(=O)OC)c(-c2ccc(C)cc2)n2c1CS(=O)(=O)C2	none
CC(=O)C1C(c2ccc(F)c(F)c2)NC(=O)NC1(O)C(F)(F)F (centres undefined)	MBD2 inh 24 | UHRF1 DNA bind inactive | MBD2 confirm inactive
COc1cc(-c2ccc(NC(C)=O)c(OC)c2)ccc1NC(C)=O	none
Cc1ccc(C=Nc2ccccc2C(N)=O)o1	none
O=C(COC(=O)CCCNC(=O)c1ccc(Cl)cc1)Nc1ccc(Br)cc1	UHRF1 binding 23, MBD2 inh 13 | UHRF1 DNA bind inactive | MBD2 confirm inactive
O=C(Nc1ccc(F)cc1)OCc1cn(Cc2cccc(C(F)(F)F)c2)nn1	none
CC1=CN2C(=N)/C(=C/c3ccco3)C(=O)N=C2S1	none
